Assay results reported in ChEMBL document CHEMBL1139827, “Synthesis and pharmacological profile of serofendic acids A and B” (Bioorg Med Chem, 2007).
The source made the active and inactive calls. The rule behind the calls is not given here.

Legend:
Cerebral cortex [1] = test: Protective effect against glutamate-induced neurotoxicity in fetal rat cerebral cortex at 1 uM after 24 hrs; type: functional, tissue-based
Procedure, shortened: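 Primary cortical neurons from fetal Wistar rats (17–19 days gestation), used after 11–15 days in vitro; cytosine arabinoside 10 µM added at day 6. Compound present 1 h before, during and 24 h after 10 min exposure to 500 µM Glu. Viability by trypan blue exclusion (>200 cells/coverslip, five coverslips), % unstained cells; means ± SEM.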

Cerebral cortex [2] = test: Protective effect against glutamate-induced neurotoxicity in fetal rat cerebral cortex after 24 hrs; type: functional, tissue-based
Procedure, shortened: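 Wistar fetal rat cortical neurons (E17–19) grown on polyethyleneimine-coated coverslips, 10 µM cytosine arabinoside added from day 6, used at 11–15 DIV. Exposed to 500 µM Glu for 10 min; compound present 1 h before, during and 24 h after. Viability by trypan blue exclusion, >200 cells per coverslip, five coverslips, mean ± SEM.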

[3] = Half life in Sprague-Dawley rat at 1 mg/kg, iv; type: ADME, organism-based; design: dose 1 mg/kg, route intravenous; conditions: in vivo
Procedure, shortened: (§1)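 Fasted SD rats (n = 3, 290–260 g) given 1 mg/kg iv, dosing solution 1 mg/ml in 30% DMSO/5% glucose. Blood sampled at 0.25, 0.5, 1, 2, 4, 6 and 8 h. Plasma (0.1 ml) mixed with MeOH/HClO4 (500:1, 0.2 ml), centrifuged 12,000 rpm for 5 min and filtered. Plasma PK parameters derived from these samples.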

[4] = Volume of distribution at steady state in Sprague-Dawley rat at 1 mg/kg, iv; type: ADME, organism-based; design: dose 1 mg/kg, route intravenous; conditions: in vivo, read-out: Vdss; procedure, shortened: as §1
[5] = Total clearance in Sprague-Dawley rat at 1 mg/kg, iv; type: ADME, organism-based; design: dose 1 mg/kg, route intravenous; conditions: in vivo; procedure, shortened: as §1
[6] = AUC in Sprague-Dawley rat at 1 mg/kg, iv; type: ADME, organism-based; design: dose 1 mg/kg, route intravenous; conditions: plasma; procedure, shortened: as §1
[7] = Ratio of drug level in brain to plasma in Sprague-Dawley rat at 1 mg/kg, iv after 0.5 hr; type: ADME, organism-based; design: dose 1 mg/kg, route intravenous; conditions: read-out: BPR
Procedure, shortened: (§2)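 SD rats (n = 3, fasted) given 1 mg/kg iv in 30% DMSO/5% glucose. Brain and blood taken at 0.5 and 2 h. Brain homogenized (20% saline). Brain homogenate or plasma (0.1 ml) treated with MeOH/HClO4 (500:1, 0.2 ml), centrifuged 12,000 rpm for 5 min, filtered. Brain-to-plasma concentration ratio calculated.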

[8] = Ratio of drug level in brain to plasma in Sprague-Dawley rat at 1 mg/kg, iv after 2 hrs; type: ADME, organism-based; design: dose 1 mg/kg, route intravenous; conditions: read-out: BPR; procedure, shortened: as §2
[9] = Tmax in Sprague-Dawley rat at 5 mg/kg, po; type: ADME, organism-based; design: dose 5 mg/kg, route oral; conditions: in vivo
Procedure, shortened: (§3)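 Fasted SD rats (n = 3) dosed orally at 5 mg/kg, 1 mg/ml in 0.5% methyl cellulose. Plasma sampled at 0.25, 0.5, 1, 2, 4, 6 and 8 h. Plasma (0.1 ml) deproteinized with MeOH/HClO4 (500:1, 0.2 ml), spun 12,000 rpm for 5 min, filtered. Bioavailability set against the 1 mg/kg iv dosing.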

[10] = Half life in Sprague-Dawley rat at 5 mg/kg, po; type: ADME, organism-based; design: dose 5 mg/kg, route oral; conditions: in vivo; procedure, shortened: as §3
[11] = Cmax in Sprague-Dawley rat at 5 mg/kg, po; type: ADME, organism-based; design: dose 5 mg/kg, route oral; conditions: in vivo; procedure, shortened: as §3
[12] = AUC in Sprague-Dawley rat at 5 mg/kg, po; type: ADME, organism-based; design: dose 5 mg/kg, route oral; conditions: plasma; procedure, shortened: as §3
[13] = Oral bioavailability in Sprague-Dawley rat at 5 mg/kg; type: ADME, organism-based; conditions: in vivo; procedure, shortened: as §3

Row | Compound | Activity (Cerebral cortex [1]) | Activity (Cerebral cortex [2]) | half-life [3] [min] | Vd [4] [L/kg] | clearance [5] [mL/min/kg] | AUC [6] [ng·h/mL] | Kp at 0.5 h [7] | Kp at 2 h [8] | Tmax [9] [min] | half-life [10] [min] | Cmax [11] [ng/mL] | AUC [12] [ng·h/mL] | bioavailability [13] [%]
1 | C[C@]12N[C@H](Cc3ccccc31)c1ccccc12 | Active |  |  |  |  |  |  |  |  |  |  |  | 
2 | C[S@+]([O-])C[C@H]1[C@H]2CC[C@@]3(CC[C@H]4[C@@](C)(CCC[C@]4(C)C(=O)O)[C@@H]3C2)[C@@H]1O [SEROFENDIC ACID A] |  | Active | 28.8 | 0.33 | 8.67 | 1950 |  |  |  |  |  |  | 
3 | COC(=O)[C@@]1(C)CCC[C@@]2(C)[C@@H]3C[C@@H]4CC[C@@]3(CC[C@@H]21)[C@H](O)[C@H]4C[S+](C)[O-] (stereo partly drawn) [SEROFENDIC ACID METHYLESTER] |  |  | 33 | 0.57 | 14.7 | 1440 | 2.2 | 2.21 |  |  |  |  | 
4 | C[S@@+]([O-])C[C@H]1[C@H]2CC[C@@]3(CC[C@H]4[C@@](C)(CCC[C@]4(C)C(=O)O)[C@@H]3C2)[C@@H]1O [SEROFENDIC ACID B] |  | Active | 39 | 0.33 | 6 | 2780 | 0.021 |  | 19.8 | 234 | 2050 | 5640 | 41
